A selection: hits, their analogues and other compounds. The true share with any hit is near 9.4%.
Beta cell apopt: beta cell apoptosis inhibition; INS-1E cytokine-induced death, ATP luminescence, 48 h; percent of positive-control rescue, neutral wells zero; protection from apoptosis, % (concentration not given with the values); 0.8% of 300,000 active; AID 435005;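 active means Every replicate reaches about 75%, or at least half do and their mean reaches it too, limit read from the data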;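 further: 0% = cytokine-treated negative control wells and 100% = positive control rescue; higher means more ATP so stronger rescue from cytokine killing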
CSC inhib: cancer stem cell inhibition. cancer stem cell-like cells viability, luminescence. inhibition, % at 7.5 µM. 1.1% of 300,000 active. AID 2717; in the data active means inhibition above about 75%; tested in HMLE shEcad cells
Lmaj promast: inhibitors of Leishmania major promastigote growth; Leishmania major promastigotes, resazurin fluorescence viability; inhibition, % at 10 µM; 9% of 200,000 active; AID 1063; in the data active means inhibition above about 50%;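 further: promastigotes grown with compound for 44 hours at 28 °C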
T cruzi repl: T. cruzi replication inhibition; T. cruzi beta-gal in NIH3T3, luminescence, 90 h; inhibition, % (no concentration beside the values); 1.4% of 300,000 active;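 active means mean inhibition across valid replicates above about 55%, limit read from the data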;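 further: signal also drops with host cell toxicity which is not excluded here; 0% = plate median of DMSO wells and 100% = zero luminescence signal; higher percent means less beta-gal luminescence so fewer parasites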
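Test system: β-gal T. cruzi (Tulahuen C4) inside NIH/3T3 cells / Quantity: 5,000 cells/well / Measured by: luminescence from GalScreen with 0.05% NP40, read after 60 min / Medium: DMEM plus 2% FBS / Measure: parasite load inhibition, % / Reagent: Tulahuen C4 trypomastigotes, 5000/well / Schedule: co-culture of at least 90 h after 3 h attachment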
SKKanGAS inh: SKKanGAS growth inhibition. S. pyogenes SKKanGAS, kanamycin growth, BacTiter-Glo, 6 h. 1.3% of 300,000 active. AID 1662. inhibition, % at 7.5 µM;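 active means mean replicate score, as percent of positive control median, at least 50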;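 further: strain carries kanamycin resistance gene driven by streptokinase promoter and grows in 40 µg/ml kanamycin; loss of luminescence reflects streptokinase promoter inhibition or plain growth inhibition; 0% = median of DMSO wells and 100% = positive control at its reference dose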
Mdm2 MdmX PPI: disrupts the human Mdm2-MdmX interaction. 3% of 330,000 active. SaOS-2 split-luciferase Mdm2/MdmX complementation, luminescence. O15151+Q00987. AID 485346. inhibition, % at 8 µM;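 active means inhibition of at least 50% at 8 µM in the primary screen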
Target sequence (O15151 whole entry, looked up): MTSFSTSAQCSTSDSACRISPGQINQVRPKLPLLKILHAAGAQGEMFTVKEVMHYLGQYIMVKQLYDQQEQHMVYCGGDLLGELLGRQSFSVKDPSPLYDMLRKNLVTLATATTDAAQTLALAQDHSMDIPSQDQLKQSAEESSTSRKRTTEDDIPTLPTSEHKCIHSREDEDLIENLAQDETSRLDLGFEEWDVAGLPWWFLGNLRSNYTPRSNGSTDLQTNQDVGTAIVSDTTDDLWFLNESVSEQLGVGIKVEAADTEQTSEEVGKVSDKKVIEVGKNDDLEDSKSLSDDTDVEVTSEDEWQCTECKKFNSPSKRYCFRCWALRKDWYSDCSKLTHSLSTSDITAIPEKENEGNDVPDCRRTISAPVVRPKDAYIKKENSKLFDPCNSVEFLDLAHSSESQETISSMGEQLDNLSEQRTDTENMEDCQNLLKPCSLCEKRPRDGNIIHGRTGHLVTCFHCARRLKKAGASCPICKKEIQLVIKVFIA
Target sequence (Q00987 whole entry, looked up): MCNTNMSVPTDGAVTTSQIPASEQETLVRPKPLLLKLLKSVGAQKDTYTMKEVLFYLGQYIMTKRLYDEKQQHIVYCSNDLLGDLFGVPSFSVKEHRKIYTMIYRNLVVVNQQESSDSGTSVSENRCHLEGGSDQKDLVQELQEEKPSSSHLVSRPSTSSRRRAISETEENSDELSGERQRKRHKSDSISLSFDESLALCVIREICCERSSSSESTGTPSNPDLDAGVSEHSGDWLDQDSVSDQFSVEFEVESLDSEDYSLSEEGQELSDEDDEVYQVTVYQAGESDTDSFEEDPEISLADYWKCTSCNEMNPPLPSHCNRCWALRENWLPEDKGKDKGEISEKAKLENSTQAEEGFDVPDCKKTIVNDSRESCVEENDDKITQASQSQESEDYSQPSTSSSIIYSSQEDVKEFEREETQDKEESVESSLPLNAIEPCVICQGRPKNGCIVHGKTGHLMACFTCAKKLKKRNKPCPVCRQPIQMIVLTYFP
The depositor's hits bear a star; ? = inconclusive; . = no result given.

SMILES | Beta cell apopt | CSC inhib | Lmaj promast | T cruzi repl | SKKanGAS inh | Mdm2 MdmX PPI
O=C(CNC1CCN(Cc2ccccc2)CC1)Nc1ccc(S(=O)(=O)N2CCCCC2)cc1 | 6 | -11 | . | 55* | -13 | 24
O=C(Nc1ccc(Oc2cccc(C(F)(F)F)c2)nc1)c1ccco1 | 3 | 13 | . | 10 | 7 | 31
CCCOc1cc(N(CC)CC)ccc1/C=C(/C#N)c1nc2ccc(C)cc2[nH]1 | 45 | 58 | 66* | 64* | 61* | 49
COC(=O)c1cc(=O)c2c([N+](=O)[O-])ccc(OC)c2o1 | -1 | -3 | 6 | -12 | 1 | 13
COc1cc(CNCc2c[nH]c3ccccc23)cc(OC)c1 | 20 | . | 42 | 78* | -3 | 18
O=C(NN1C(=O)c2cc(Br)ccc2NC1c1cc(Br)cc(Br)c1O)c1ccncc1 (stereo unspecified) | -12 | 32 | -6 | 9 | 59* | 4
COCCCNCCCCSc1ccc(Cl)cc1 | -2 | 21 | 95* | 52 | 0 | 28
CC(C)(C)OC(=O)C[C@@H]1C/C=C\C[C@@H](CC(=O)NCCO)C(=O)N2CCC[C@H]2COC1=O | -6 | -15 | . | . | . | 7
CC1CC(NC(=O)C2(C)CC2(Cl)Cl)CC(C)(C)C1 (stereo unspecified) | -2 | -3 | 55* | 16 | 8 | -9
O=[N+]([O-])c1ccc(-n2nnnc2-c2ccccc2)cc1 | 5 | -1 | 7 | 22 | 7 | -16
Cc1sc2nc(CN3CCCC3)nc(N3CCN(S(=O)(=O)c4cccs4)CC3)c2c1C | -1 | -11 | 56* | 46 | -5 | 28
COC(=O)c1ccc(N2CC3CNC(=O)C2(C(=O)OC)N3C)cc1 (stereo unspecified) | -7 | -11 | . | . | . | 9
Cc1ccc(C(=O)N/N=C\c2ccc([N+](=O)[O-])s2)cn1 | 6 | 17 | 100* | ? | 5 | 27
CC1CCc2nc(NC(=O)CN3CCN(c4ccccc4)CC3)sc2C1 (stereo unspecified) | 3 | -3 | -4 | -8 | 36 | 24
CCn1c(SCc2ccccc2Cl)nc2nc3c(cc2c1=O)CCCC3 | . | . | 43 | 42 | 41 | .
CC(C)Cn1c(N)c(C(=O)CSc2nc3ccccc3c(=O)n2CCCN2CCOCC2)c(=O)n(C)c1=O | -2 | -7 | 20 | 55* | 9 | 19
CN1CCN(CCCN2c3ccccc3Sc3ccc(C(F)(F)F)cc32)CC1 | 3 | 52 | 86* | 45 | 7 | 41
COc1ccc(N2CCN(C(=O)Cn3cnc4c(cnn4-c4ccccc4)c3=O)CC2)cc1 | -6 | -9 | -4 | -6 | -3 | 19
O=C(CCN1C(=O)c2ccc([N+](=O)[O-])cc2C1=O)Nc1cccc(O)c1 | -4 | -3 | -6 | -17 | -1 | 11
N#C/C(=C\c1ccccc1C(F)(F)F)C(=O)Nc1ccccc1 | 1 | 9 | 2 | -16 | -11 | -12
CC(=O)N(C1=C(N2CCOCC2)C(=O)c2ccccc2C1=O)c1ccc(C(=O)O)cc1 | -9 | -5 | . | -16 | 19 | 25
O=C(c1cc(-c2ccccc2)nc2ccccc12)N1N=C(C(F)F)CC1(O)C(F)F (stereo unspecified) | 5 | 0 | 21 | 20 | 1 | -9
CCOc1ccc(N=c2cc(-c3ccc(OC)cc3)oc3ccccc23)cc1 | 20 | 3 | 30 | 57* | 1 | 34
COc1cc([N+](=O)[O-])cc(/C=N/NC(=O)Cn2nccc2C)c1O | -5 | 28 | . | 1 | 3 | 37
N#Cc1ccc(/C=N/N=C(N)N)cc1 | 10 | 6 | 79* | 35 | -4 | -44
SMILES | Beta cell apopt | CSC inhib | Lmaj promast | T cruzi repl | SKKanGAS inh | Mdm2 MdmX PPI
CC1CCC(C(C)C)C(OC(=O)COC(=O)c2cc(O)ccc2N)C1 (stereo unspecified) | -3 | 38 | 5 | 70* | 11 | 22
CSc1cccc(NC(=S)NCCCN2CCN(c3ccc(F)cc3)CC2)c1 | -1 | 6 | 57* | 10 | 0 | 22
O=C(CCN1CCCCC1)c1ccc2c(c1)OCO2 | -16 | 19 | 27 | -9 | -14 | -32
CC(=O)OCCNc1cc(Sc2nc3ccccc3[nH]2)c2nonc2c1[N+](=O)[O-] | 1 | 41 | 5 | 56* | 53* | .
O=C(O)C1C2C=CC(C2)C1C(=O)N1CCN(C/C=C/c2ccccc2)CC1 (stereo unspecified) | -10 | 4 | 88* | 0 | -2 | -19
Nc1nc(NCCCN2CCOCC2)nc(Nc2cccc(Cl)c2)c1[N+](=O)[O-] | 9 | 9 | . | 21 | 9 | 29
CC(=O)c1c(C)oc2c1cc(NS(=O)(=O)c1ccc(C(=O)O)cc1)c1ccccc12 | -7 | 42 | . | -4 | 33 | 1
CCOc1ccccc1NC(=O)/C(C#N)=C/c1c(C)nn(-c2ccccc2)c1Cl | 2 | 38 | 82* | 13 | 5 | -2
COCC(C)NC(=O)CSc1nc2cc(S(=O)(=O)N3CCCCC3)ccc2o1 (stereo unspecified) | 1 | . | . | . | . | -1
Cc1ccc(NC(=O)CCC(=O)N/N=C/c2cccs2)cc1 | -2 | -7 | -2 | -4 | -2 | -3
CCOC(=O)c1ccc(NC(=O)CSc2nc3ncccc3[nH]2)cc1 | -1 | . | 63* | -3 | -12 | -5
COC(=O)C1=C(C)NC(C)=C(C(=O)OC)C1c1ccc(-c2cccc(Cl)c2Cl)o1 | 4 | 37 | 79* | 27 | 17 | 6
COc1ccccc1/C=C/C=N/NC(=O)c1ccc2nc[nH]c2c1 | 2 | -15 | 56* | -6 | 3 | 8
CCOc1cccc2sc(N(CCCN(C)C)C(=O)c3ccc(S(=O)(=O)N4CCCCCC4)cc3)nc12 | 5 | 0 | . | 30 | 3 | 17
OCCN1CCN(C(=S)c2ccc(Cl)c(Cl)c2)CC1 | -6 | 7 | 85* | -4 | -3 | 14
CSC1=C(C#N)C(c2ccc3c(c2)OCO3)C2=C(CCCC2=O)N1 (stereo unspecified) | -6 | -8 | 4 | 7 | 5 | 20
Cc1nc2ccccn2c1C(=O)N/N=C/c1ccc([N+](=O)[O-])o1 | -34 | 12 | 100* | 71* | . | 28
O=C(c1cc2ccc([N+](=O)[O-])cc2oc1=O)N1CCOCC1 | 2 | -4 | -6 | -4 | 7 | -3
OCCN1CCN(Cc2nc(-c3cccc(Cl)c3)no2)CC1 | 2 | 4 | 9 | 6 | 0 | 5
CC(C)Sc1nc2sc(-c3ccccc3)cc2c(=O)n1N | -8 | 0 | -9 | . | . | 11
COc1ccccc1NS(=O)(=O)c1ccc(C(=O)N2CC(C)OC(C)C2)cc1 (stereo unspecified) | -4 | . | . | . | . | -12
COc1ccc2c(CC(=O)N3CCN(S(=O)(=O)c4ccc(F)cc4)CC3)coc2c1 | -3 | . | . | . | . | -25
Cc1ccc(C)n1-c1cccc(NC(=O)c2ccccc2)c1 | 1 | -1 | 76* | -12 | 2 | -7
Cc1ccc(-c2cc(C(=O)N/N=C/c3c(C)nn(C)c3C)c3ccccc3n2)cc1C | 19 | -1 | 82* | 50 | 29 | 13
